Results from ChEMBL document CHEMBL1240399 (Antimicrob Agents Chemother, 2010).
Values after ≈ are worked out from the molar mass of the structure shown.

tested on: Pseudomonas aeruginosa; assay: Antibacterial activity against Pseudomonas aeruginosa NL68 expressing GES-13 beta lactamase; assay type: functional; settings: not given

SMILES	MIC
C[C@@H](O)[C@H]1C(=O)N2C(C(=O)O)=C(S[C@@H]3CN[C@H](C(=O)N(C)C)C3)[C@H](C)[C@H]12 [MEROPENEM]	32 µg/mL (≈ 83.4 µM)
CO/N=C(\C(=O)N[C@@H]1C(=O)N2C(C(=O)[O-])=C(C[N+]3(C)CCCC3)CS[C@H]12)c1csc(N)n1	64 µg/mL (≈ 133 µM)
CC(C)(O/N=C(\C(=O)N[C@@H]1C(=O)N2C(C(=O)[O-])=C(C[n+]3ccccc3)CS[C@H]12)c1csc(N)n1)C(=O)O [CEFTAZIDIME]	≥ 512 µg/mL
CCN1CCN(C(=O)N[C@@H](C(=O)N[C@@H]2C(=O)N3[C@@H]2SC(C)(C)[C@@H]3C(=O)O)c2ccccc2)C(=O)C1=O [PIPERACILLIN]	256 µg/mL (≈ 495 µM)
C[C@@H](O)[C@H]1C(=O)N2C(C(=O)O)=C(SCCNC=N)C[C@H]12 [IMIPENEM ANHYDROUS]	16 µg/mL (≈ 53.4 µM)
CC1(C)S[C@@H]2[C@H](NC(=O)[C@H](C(=O)O)c3ccsc3)C(=O)N2[C@H]1C(=O)O [TICARCILLIN]	≥ 512 µg/mL

tested on: Escherichia coli; assay: Antibacterial activity against Escherichia coli DH5alpha pB-ges-13 plasmid; assay type: functional; settings: not given

SMILES	MIC
CO/N=C(\C(=O)N[C@@H]1C(=O)N2C(C(=O)O)=C(COC(N)=O)CS[C@H]12)c1ccco1 [CEFUROXIME]	≥ 512 µg/mL
C[C@@H](O)[C@H]1C(=O)N2C(C(=O)O)=C(S[C@@H]3CN[C@H](C(=O)N(C)C)C3)[C@H](C)[C@H]12 [MEROPENEM]	≤ 0.06 µg/mL
CO/N=C(\C(=O)N[C@@H]1C(=O)N2C(C(=O)O)=C(CSc3nc(=O)c(O)nn3C)CS[C@H]12)c1csc(N)n1 [CEFTRIAXONE]	16 µg/mL (≈ 28.9 µM)
CO/N=C(\C(=O)N[C@@H]1C(=O)N2C(C(=O)O)=C(COC(C)=O)CS[C@H]12)c1csc(N)n1 [CEFOTAXIME]	8 µg/mL (≈ 17.6 µM)
CO[C@@]1(NC(=O)Cc2cccs2)C(=O)N2C(C(=O)O)=C(COC(N)=O)CS[C@@H]21 [CEFOXITIN]	8 µg/mL (≈ 18.7 µM)
CC(C)(O/N=C(\C(=O)N[C@@H]1C(=O)N2C(C(=O)[O-])=C(C[n+]3ccccc3)CS[C@H]12)c1csc(N)n1)C(=O)O [CEFTAZIDIME]	≥ 512 µg/mL
CC1(C)S[C@@H]2[C@H](NC(=O)[C@H](N)c3ccc(O)cc3)C(=O)N2[C@H]1C(=O)O [AMOXICILLIN]	≥ 512 µg/mL
N[C@@H](C(=O)N[C@@H]1C(=O)N2C(C(=O)O)=C(Cl)CS[C@H]12)c1ccccc1 [CEFACLOR ANHYDROUS]	≥ 512 µg/mL
CCN1CCN(C(=O)N[C@@H](C(=O)N[C@@H]2C(=O)N3[C@@H]2SC(C)(C)[C@@H]3C(=O)O)c2ccccc2)C(=O)C1=O [PIPERACILLIN]	64 µg/mL (≈ 124 µM)
CC1(C)S[C@@H]2[C@H](NC(=O)[C@H](C(=O)O)c3ccsc3)C(=O)N2[C@H]1C(=O)O [TICARCILLIN]	≥ 512 µg/mL
C[C@H]1[C@H](NC(=O)/C(=N\OC(C)(C)C(=O)O)c2csc(N)n2)C(=O)N1S(=O)(=O)O [AZTREONAM]	8 µg/mL (≈ 18.4 µM)

tested on: Escherichia coli; assay: Antibacterial activity against Escherichia coli DH5alpha pB-ges-1; assay type: functional; settings: not given

SMILES	MIC
CO/N=C(\C(=O)N[C@@H]1C(=O)N2C(C(=O)O)=C(COC(N)=O)CS[C@H]12)c1ccco1 [CEFUROXIME]	≥ 512 µg/mL
C[C@@H](O)[C@H]1C(=O)N2C(C(=O)O)=C(S[C@@H]3CN[C@H](C(=O)N(C)C)C3)[C@H](C)[C@H]12 [MEROPENEM]	≤ 0.06 µg/mL
CO/N=C(\C(=O)N[C@@H]1C(=O)N2C(C(=O)O)=C(CSc3nc(=O)c(O)nn3C)CS[C@H]12)c1csc(N)n1 [CEFTRIAXONE]	16 µg/mL (≈ 28.9 µM)
CO/N=C(\C(=O)N[C@@H]1C(=O)N2C(C(=O)[O-])=C(C[N+]3(C)CCCC3)CS[C@H]12)c1csc(N)n1	1 µg/mL (≈ 2.08 µM)
CO/N=C(\C(=O)N[C@@H]1C(=O)N2C(C(=O)O)=C(COC(C)=O)CS[C@H]12)c1csc(N)n1 [CEFOTAXIME]	4 µg/mL (≈ 8.78 µM)
CO[C@@]1(NC(=O)Cc2cccs2)C(=O)N2C(C(=O)O)=C(COC(N)=O)CS[C@@H]21 [CEFOXITIN]	8 µg/mL (≈ 18.7 µM)
CC(C)(O/N=C(\C(=O)N[C@@H]1C(=O)N2C(C(=O)[O-])=C(C[n+]3ccccc3)CS[C@H]12)c1csc(N)n1)C(=O)O [CEFTAZIDIME]	256 µg/mL (≈ 468 µM)
CC1(C)S[C@@H]2[C@H](NC(=O)[C@H](N)c3ccc(O)cc3)C(=O)N2[C@H]1C(=O)O [AMOXICILLIN]	≥ 512 µg/mL
N[C@@H](C(=O)N[C@@H]1C(=O)N2C(C(=O)O)=C(Cl)CS[C@H]12)c1ccccc1 [CEFACLOR ANHYDROUS]	≥ 512 µg/mL
CCN1CCN(C(=O)N[C@@H](C(=O)N[C@@H]2C(=O)N3[C@@H]2SC(C)(C)[C@@H]3C(=O)O)c2ccccc2)C(=O)C1=O [PIPERACILLIN]	64 µg/mL (≈ 124 µM)
CC1(C)S[C@@H]2[C@H](NC(=O)[C@H](C(=O)O)c3ccsc3)C(=O)N2[C@H]1C(=O)O [TICARCILLIN]	≥ 512 µg/mL
C[C@H]1[C@H](NC(=O)/C(=N\OC(C)(C)C(=O)O)c2csc(N)n2)C(=O)N1S(=O)(=O)O [AZTREONAM]	1 µg/mL (≈ 2.3 µM)

tested on: Escherichia coli; assay: Antibacterial activity against Escherichia coli DH5alpha; assay type: functional; settings: not given

SMILES	MIC
CO/N=C(\C(=O)N[C@@H]1C(=O)N2C(C(=O)O)=C(COC(N)=O)CS[C@H]12)c1ccco1 [CEFUROXIME]	2 µg/mL (≈ 4.71 µM)
C[C@@H](O)[C@H]1C(=O)N2C(C(=O)O)=C(S[C@@H]3CN[C@H](C(=O)N(C)C)C3)[C@H](C)[C@H]12 [MEROPENEM]	≤ 0.06 µg/mL
CO/N=C(\C(=O)N[C@@H]1C(=O)N2C(C(=O)O)=C(CSc3nc(=O)c(O)nn3C)CS[C@H]12)c1csc(N)n1 [CEFTRIAXONE]	0.12 µg/mL (≈ 0.216 µM)
CO/N=C(\C(=O)N[C@@H]1C(=O)N2C(C(=O)O)=C(COC(C)=O)CS[C@H]12)c1csc(N)n1 [CEFOTAXIME]	0.12 µg/mL (≈ 0.263 µM)
CO[C@@]1(NC(=O)Cc2cccs2)C(=O)N2C(C(=O)O)=C(COC(N)=O)CS[C@@H]21 [CEFOXITIN]	4 µg/mL (≈ 9.36 µM)
CC(C)(O/N=C(\C(=O)N[C@@H]1C(=O)N2C(C(=O)[O-])=C(C[n+]3ccccc3)CS[C@H]12)c1csc(N)n1)C(=O)O [CEFTAZIDIME]	0.5 µg/mL (≈ 0.915 µM)
CC1(C)S[C@@H]2[C@H](NC(=O)[C@H](N)c3ccc(O)cc3)C(=O)N2[C@H]1C(=O)O [AMOXICILLIN]	2 µg/mL (≈ 5.47 µM)
N[C@@H](C(=O)N[C@@H]1C(=O)N2C(C(=O)O)=C(Cl)CS[C@H]12)c1ccccc1 [CEFACLOR ANHYDROUS]	4 µg/mL (≈ 10.9 µM)
CCN1CCN(C(=O)N[C@@H](C(=O)N[C@@H]2C(=O)N3[C@@H]2SC(C)(C)[C@@H]3C(=O)O)c2ccccc2)C(=O)C1=O [PIPERACILLIN]	1 µg/mL (≈ 1.93 µM)
CC1(C)S[C@@H]2[C@H](NC(=O)[C@H](C(=O)O)c3ccsc3)C(=O)N2[C@H]1C(=O)O [TICARCILLIN]	2 µg/mL (≈ 5.2 µM)

target: Beta-lactamase GES-13 (Pseudomonas aeruginosa, UniProt D1MIX9); assay: Inhibition of Pseudomonas aeruginosa GES-13 beta lactamase; settings: not given
Sequence (D1MIX9 whole entry): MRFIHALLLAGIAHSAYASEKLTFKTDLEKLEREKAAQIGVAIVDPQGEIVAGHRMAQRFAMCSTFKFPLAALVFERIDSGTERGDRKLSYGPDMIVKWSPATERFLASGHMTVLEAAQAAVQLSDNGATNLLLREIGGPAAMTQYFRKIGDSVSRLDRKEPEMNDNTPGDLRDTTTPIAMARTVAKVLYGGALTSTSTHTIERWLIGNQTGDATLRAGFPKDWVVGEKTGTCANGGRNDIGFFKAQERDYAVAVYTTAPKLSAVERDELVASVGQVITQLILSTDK
Summary of the method: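 GES-13 purified from E. coli DH5α carrying pB-ges13: sonicated in 20 mM Tris pH 8.0, then Q-Sepharose and S-Sepharose chromatography, >95% pure by SDS-PAGE. Enzyme preincubated with a range of inhibitor concentrations for 3 min at 30°C. Residual hydrolysis of 100 μM cephalothin reporter followed spectrophotometrically. Value given as IC50.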

SMILES	IC50
C[C@@H](O)[C@H]1C(=O)N2C(C(=O)O)=C(SCCNC=N)C[C@H]12 [IMIPENEM ANHYDROUS]	150 nM

tested on: Escherichia coli; assay: Antibacterial activity against Escherichia coli DH5alpha pB-ges-13 plasmid in presence of 2 ug/ml clavulanic acid; assay type: functional; settings: not given

SMILES	MIC
CC(C)(O/N=C(\C(=O)N[C@@H]1C(=O)N2C(C(=O)[O-])=C(C[n+]3ccccc3)CS[C@H]12)c1csc(N)n1)C(=O)O [CEFTAZIDIME]	16 µg/mL
CC1(C)S[C@@H]2[C@H](NC(=O)[C@H](N)c3ccc(O)cc3)C(=O)N2[C@H]1C(=O)O [AMOXICILLIN]	32 µg/mL
CC1(C)S[C@@H]2[C@H](NC(=O)[C@H](C(=O)O)c3ccsc3)C(=O)N2[C@H]1C(=O)O [TICARCILLIN]	16 µg/mL

tested on: Escherichia coli; assay: Antibacterial activity against Escherichia coli DH5alpha pB-ges-1in presence of 2 ug/ml clavulanic acid; assay type: functional; settings: not given

SMILES	MIC
CC(C)(O/N=C(\C(=O)N[C@@H]1C(=O)N2C(C(=O)[O-])=C(C[n+]3ccccc3)CS[C@H]12)c1csc(N)n1)C(=O)O [CEFTAZIDIME]	16 µg/mL
CC1(C)S[C@@H]2[C@H](NC(=O)[C@H](N)c3ccc(O)cc3)C(=O)N2[C@H]1C(=O)O [AMOXICILLIN]	64 µg/mL
CC1(C)S[C@@H]2[C@H](NC(=O)[C@H](C(=O)O)c3ccsc3)C(=O)N2[C@H]1C(=O)O [TICARCILLIN]	32 µg/mL

tested on: Escherichia coli; assay: Antibacterial activity against Escherichia coli DH5alpha in presence of 2 ug/ml clavulanic acid; assay type: functional; settings: not given

SMILES	MIC
CC(C)(O/N=C(\C(=O)N[C@@H]1C(=O)N2C(C(=O)[O-])=C(C[n+]3ccccc3)CS[C@H]12)c1csc(N)n1)C(=O)O [CEFTAZIDIME]	0.5 µg/mL
CC1(C)S[C@@H]2[C@H](NC(=O)[C@H](N)c3ccc(O)cc3)C(=O)N2[C@H]1C(=O)O [AMOXICILLIN]	2 µg/mL
CC1(C)S[C@@H]2[C@H](NC(=O)[C@H](C(=O)O)c3ccsc3)C(=O)N2[C@H]1C(=O)O [TICARCILLIN]	2 µg/mL

tested on: Pseudomonas aeruginosa; assay: Antibacterial activity against Pseudomonas aeruginosa NL68 expressing GES-13 beta lactamase in presence of 4 ug/ml Tazobactam; assay type: functional; settings: not given

SMILES	MIC
CC(C)(O/N=C(\C(=O)N[C@@H]1C(=O)N2C(C(=O)[O-])=C(C[n+]3ccccc3)CS[C@H]12)c1csc(N)n1)C(=O)O [CEFTAZIDIME]	256 µg/mL
CCN1CCN(C(=O)N[C@@H](C(=O)N[C@@H]2C(=O)N3[C@@H]2SC(C)(C)[C@@H]3C(=O)O)c2ccccc2)C(=O)C1=O [PIPERACILLIN]	128 µg/mL
C[C@@H](O)[C@H]1C(=O)N2C(C(=O)O)=C(SCCNC=N)C[C@H]12 [IMIPENEM ANHYDROUS]	16 µg/mL

tested on: Pseudomonas aeruginosa; assay: microbe, parasite or virus in culture; settings: NL68

SMILES	MIC
CC(C)(O/N=C(\C(=O)N[C@@H]1C(=O)N2C(C(=O)[O-])=C(C[n+]3ccccc3)CS[C@H]12)c1csc(N)n1)C(=O)O [CEFTAZIDIME]	≥ 512 µg/mL
CC1(C)S[C@@H]2[C@H](NC(=O)[C@H](C(=O)O)c3ccsc3)C(=O)N2[C@H]1C(=O)O [TICARCILLIN]	≥ 512 µg/mL

tested on: Escherichia coli; assay: microbe, parasite or virus in culture; settings: DH5alpha

SMILES	MIC
CC(C)(O/N=C(\C(=O)N[C@@H]1C(=O)N2C(C(=O)[O-])=C(C[n+]3ccccc3)CS[C@H]12)c1csc(N)n1)C(=O)O [CEFTAZIDIME]	4 µg/mL (≈ 7.32 µM)
CCN1CCN(C(=O)N[C@@H](C(=O)N[C@@H]2C(=O)N3[C@@H]2SC(C)(C)[C@@H]3C(=O)O)c2ccccc2)C(=O)C1=O [PIPERACILLIN]	2 µg/mL (≈ 3.86 µM)

tested on: Escherichia coli; assay: microbe, parasite or virus in culture; settings: DH5alpha; remark: another data set of the same source

SMILES	MIC
CC(C)(O/N=C(\C(=O)N[C@@H]1C(=O)N2C(C(=O)[O-])=C(C[n+]3ccccc3)CS[C@H]12)c1csc(N)n1)C(=O)O [CEFTAZIDIME]	16 µg/mL (≈ 29.3 µM)
CCN1CCN(C(=O)N[C@@H](C(=O)N[C@@H]2C(=O)N3[C@@H]2SC(C)(C)[C@@H]3C(=O)O)c2ccccc2)C(=O)C1=O [PIPERACILLIN]	16 µg/mL (≈ 30.9 µM)

tested on: Escherichia coli; assay: microbe, parasite or virus in culture; settings: DH5alpha; remark: another data set of the same source

SMILES	MIC
CC(C)(O/N=C(\C(=O)N[C@@H]1C(=O)N2C(C(=O)[O-])=C(C[n+]3ccccc3)CS[C@H]12)c1csc(N)n1)C(=O)O [CEFTAZIDIME]	0.5 µg/mL (≈ 0.915 µM)
CCN1CCN(C(=O)N[C@@H](C(=O)N[C@@H]2C(=O)N3[C@@H]2SC(C)(C)[C@@H]3C(=O)O)c2ccccc2)C(=O)C1=O [PIPERACILLIN]	0.5 µg/mL (≈ 0.966 µM)
